Assay outcomes from PubChem BioAssay.
Only a selection was taken, and hits are over-represented in it overall.
RORa inhibitor – RORA (human) inhibition | P35398 | CHO-K1 Gal4-RORA LBD luciferase reporter, luminescence | inhibition, % at 10 µM | actives 0.43% (n = 65,000) | AID 561;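 active means inhibition above the mean of all tested compounds plus 3 SD, cut at about 52% in these data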;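 further: 0% = RORA-transfected cells with DMSO and 100% = mock-transfected cells lacking RORA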
Target sequence (P35398 whole entry, looked up, the tested form may be a part): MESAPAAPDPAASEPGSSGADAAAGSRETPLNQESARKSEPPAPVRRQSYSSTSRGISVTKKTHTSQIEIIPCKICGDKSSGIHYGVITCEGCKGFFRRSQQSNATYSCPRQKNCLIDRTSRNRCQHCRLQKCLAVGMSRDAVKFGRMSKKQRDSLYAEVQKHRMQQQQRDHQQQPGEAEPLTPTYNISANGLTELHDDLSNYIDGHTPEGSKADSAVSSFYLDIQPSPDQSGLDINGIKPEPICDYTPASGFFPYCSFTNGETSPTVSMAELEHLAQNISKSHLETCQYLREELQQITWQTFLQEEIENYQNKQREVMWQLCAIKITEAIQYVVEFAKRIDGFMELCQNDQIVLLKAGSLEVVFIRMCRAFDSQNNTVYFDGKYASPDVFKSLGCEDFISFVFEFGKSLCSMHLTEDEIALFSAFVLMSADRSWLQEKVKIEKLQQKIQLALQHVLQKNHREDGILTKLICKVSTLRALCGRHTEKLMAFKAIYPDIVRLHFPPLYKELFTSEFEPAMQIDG
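Test system – CHO-K1 Gal4-RORA LBD luciferase reporter cells · Schedule – 20 h at 37 °C · Signal – luminescence from basal luciferase reporter expression · Measure – percent inhibition of basal reporter luminescence, control-normalized · Control set – -RORA mock-transfected DMSO wells 100%, +RORA DMSO wells 0%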
Starred values were filed as active, the others as inactive.

SMILES	RORa inhibitor
CCc1nc(C)cn1S(=O)(=O)c1cc(Br)ccc1OC	10.5
CCN(CC)c1ccc(NC(=O)c2ccccc2F)cc1	-70.2
Cc1oc2cc3c(C(=O)OCCN(C)C)c(C)oc3cc2c1C(=O)OCCN(C)C	82.1*
Cc1cnc(-c2nnc(N(C)C(=O)c3cnccn3)s2)cn1	-17.5
COC(=O)c1cccc(-n2nnnc2SCC(=O)Nc2cc(C)on2)c1	21.0
CCCC(=O)Nc1ccc(C(=O)N2CCCC2)cc1	6.1
CCOC(=O)CS(=O)(=O)c1nc(-c2ccc(F)cc2)cc(C(F)(F)F)n1	60.9*
CCOC(=O)NC(Nc1nc2ccccc2s1)(C(=O)OCC)C(F)(F)F (centres undefined)	-24.7
CCOC(=O)c1c(C)[nH]c(C(=O)COC(=O)CNC(=O)C2CCCCC2)c1C	23.0
COc1ccc(S(=O)(=O)NCc2ccco2)cc1-c1nnc2c3ccccc3c(C)nn12	7.1
O=C(NCCCN1CCOCC1)C1CC(=O)N(C2CCCCC2)C1 (centres undefined)	12.6
CCOC(=O)Cc1csc(NC(=O)CSc2nc3cccnc3n2CC)n1	-2.2
COc1ccc2c(c1)sc1nc(-c3ccccc3)cn12	92.3*
N#Cc1c(NC(=O)CSc2ncn[nH]2)sc2c1CCCCC2	87.9*
Cc1nc(N2CCC3(CC2)OCCO3)c2nnn(Cc3ccccc3F)c2n1	-2.1
O=C(NCc1cccs1)c1noc2c1CCCC2	-55.1
CC1=CC(=C2C(=O)c3ccccc3C2=O)C=C(C)O1	-57.3
CCCCn1c(SCC(=O)Nc2cc(NC(=O)c3ccco3)ccc2C)nc2ccccc2c1=O	12.5
CCCc1cc(=O)[nH]c(SCC(=O)Nc2cc3c(cc2C(C)=O)OCO3)n1	1.4
CCCCNc1ncnc2c1cnn2-c1ccc(Cl)cc1	-109.3
CCOc1ccc(-c2cc(CCCC(=O)Nc3cccc(OC)c3)no2)cc1	45.3
O=C(CCCc1c[nH]c2ccccc12)N1CCN(c2ccc(N3CCOCC3)nn2)CC1	6.1
O=C(Nn1c(C2CC2)nc2ccccc2c1=O)c1ccco1	11.5
O=C(Nc1ccc(-c2noc(CCc3ccccc3)n2)cc1)c1ccco1	-72.3
CCOC(=O)c1cnn2c(C)cc(-c3ccccc3)nc12	-42.8
SMILES	RORa inhibitor
CCc1ccc(N(CC(=O)NC2CCCCC2)S(=O)(=O)c2c(C)noc2C)cc1	-4.9
CCOC(=O)c1c(NC(=O)CSc2nnnn2C)sc(CC)c1C	-3.3
CCOc1ccc(S(=O)(=O)N2CCN(Cc3ccccc3)CC2)c2cccnc12	2.6
COCCN(CCOC)c1ncnc2c1cnn2-c1ccc(Cl)cc1	-55.1
CCOc1ccc(S(=O)(=O)n2cnc3cc(C)c(C)cc32)cc1	66.3*
Cc1nnc2c3cnn(-c4ccc(Cl)cc4)c3ncn12	-65.3
CC(C)C(=O)N1CCN(C2=NS(=O)(=O)c3ccccc32)CC1	16.0
COc1cc(C2C3C(C)N(C)C(=O)N(C)C3N(C)C(=O)N2C)ccc1O (centres undefined)	13.1
CCCS(=O)(=O)c1nnnn1-c1cccc(OC)c1	82.4*
Cc1cc(NO)nc(-c2ccc(Br)cc2)n1	-59.3
O=C(NCc1ccc(F)cc1)c1cc2n(n1)C(C(F)(F)F)CC(C1CC1)N2 (centres undefined)	-63.9
CC1CCc2nc(NC(=O)c3ccco3)sc2C1 (centres undefined)	61.5*
Cn1c(=O)c2nc(Cl)n(Cc3ccc(Cl)cc3Cl)c2n(C)c1=O	1.4
Brc1cccc(C2CC(c3ccccc3)n3nnnc3N2)c1 (centres undefined)	-5.1
O=C(Nc1ncnc2sc3c(c12)CCC3)c1ccco1	9.0
CCC(C(=O)Nc1ccccc1OC)n1c(C(=O)OC)cc2ccsc21 (centres undefined)	5.2
Brc1cccc(-c2nnc(-c3ccccc3)o2)c1	-39.1
COc1ccc(N(CC(=O)NCc2ccco2)S(C)(=O)=O)cc1Cl	1.4
CCS(=O)(=O)N1CCCC(c2nc(-c3cccc(OC)c3)no2)C1 (centres undefined)	-38.7
Nc1cccc(-c2nc3ccc(N)cc3s2)c1	56.7*
Cc1ccc(-c2nnc(Nc3ccccc3)o2)cc1	60.6*
COc1cccc(-n2c(SC)nnc2-c2cnccn2)c1	0.6
CCn1c2ccccc2c2cc(NC(=O)CSc3nnnn3-c3ccccc3)ccc21	62.9*
CCC(C)(C(=O)NC1CCCCC1)N(C(=O)c1cnccn1)c1c(C)n(C)n(-c2ccccc2)c1=O (centres undefined)	1.0
CCOc1ccc2oc(-c3ccccc3)c(C(=O)O)c2c1	-3.8
SMILES	RORa inhibitor
CCN(c1ccccc1)c1ncnc2c1cnn2-c1ccccc1	-59.3
CCC(=O)Nc1c(OC(=O)CC)ccc2c(C)cc(=O)oc12	-2.6
CC(=O)Nc1ccc(-n2c(C)nc(=O)c(-c3ccccc3)c2C)cc1	10.2
COc1ccccc1-c1nnc2sc(-c3ccc(N(C)C)cc3)nn12	56.8*
O=C1c2ccccc2S(=O)(=O)N1Cc1nc2ccccc2s1	53.7*
O=C(CSc1nc2sc3c(c2c(=O)[nH]1)CCCC3)NCCO	10.0
N=C1C(c2ccccc2)=C(O)CN1c1ccccc1N1CCOCC1	2.3
Cc1c(C(=O)Nc2ccccc2)sc2nc(-c3ccccc3)cn12	-58.2
